The source made the active and inactive calls.
Tests used:
[1] = system: Salmonella enterica subsp. enterica serovar Pullorum; assay: (§1) Antibacterial activity against Salmonella pullorum ATCC 7913 after 24 hrs; format: functional
Summary of the method: (§2)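 Broth microdilution. Mid-log bacteria in MHB at a final (0.5−1) × 10^5 CFU/mL were mixed with equal volumes of peptide serially diluted in 0.2% BSA. Plates were incubated 24 h at 37 °C and read at A492. MIC is the lowest concentration inhibiting 95% of growth. Each test was repeated at least 3 times.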

[2] = system: Escherichia coli; assay: Antibacterial activity against Escherichia coli ATCC 25922 after 18 hrs in presence of NaCl by broth dilution method; format: functional
[3] = system: Staphylococcus epidermidis; assay: Bactericidal activity against Staphylococcus epidermidis ATCC 12228; format: functional
Summary of the method: (§3)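 Wells from the 24 h, 37 °C MHB microdilution plates (bacteria at a final (0.5−1) × 10^5 CFU/mL; peptide diluted in 0.2% BSA) were plated on agar and incubated overnight. MBC is the lowest concentration killing >99.9% of cells. Each test was reproduced at least 3 times.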

[4] = system: Escherichia coli; assay: Antibacterial activity against Escherichia coli ATCC 25922 after 18 hrs in presence of 25% human heat-inactivated serum by broth dilution method; format: functional
[5] = system: Salmonella typhimurium; assay: Bactericidal activity against Salmonella typhimurium ATCC 14028; format: functional; summary of the method: as §3
[6] = system: Escherichia coli; assay: Antibacterial activity against Escherichia coli ATCC 25922 after 18 hrs in presence of 50% human heat-inactivated serum by broth dilution method; format: functional
[7] = system: Staphylococcus aureus; assay: Bactericidal activity against methicillin-resistant Staphylococcus aureus ATCC 4330; format: functional
Summary of the method: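 Bacteria at (0.5−1) × 10^5 CFU/mL in MHB were exposed to serially diluted peptide (0.2% BSA) for 24 h at 37 °C, then 50 μL aliquots were plated on agar overnight. MBC is the lowest concentration killing >99.9% of cells. At least 3 repeats.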

[8] = system: Salmonella enterica subsp. enterica serovar Pullorum; assay: (§4) Bactericidal activity against Salmonella pullorum ATCC 7913; format: functional; summary of the method: as §3
[9] = system: Escherichia coli; assay: Antibacterial activity against Escherichia coli 1005 after 24 hrs; format: functional; summary of the method: as §2
[10] = system: Staphylococcus epidermidis; assay: Antibacterial activity against Staphylococcus epidermidis ATCC 12228 after 24 hrs; format: functional; summary of the method: as §2
[11] = system: Escherichia coli; assay: Antibacterial activity against Escherichia coli ATCC 25922 after 18 hrs in presence of MgCl2 by broth dilution method; format: functional
[12] = system: Staphylococcus aureus; assay: Bactericidal activity against Staphylococcus aureus ATCC 29213; format: functional; summary of the method: as §3
[13] = system: Escherichia coli; assay: Bactericidal activity against Escherichia coli ATCC 25922; format: functional; summary of the method: as §3
[14] = system: Escherichia coli; assay: Antibacterial activity against Escherichia coli ATCC 25922 after 24 hrs; format: functional; summary of the method: as §2
[15] = system: Escherichia coli; assay: Antibacterial activity against Escherichia coli ATCC 25922 after 18 hrs in presence of FeCl3 by broth dilution method; format: functional
[16] = system: Staphylococcus aureus; assay: Antibacterial activity against methicillin-resistant Staphylococcus aureus ATCC 4330 after 24 hrs; format: functional
Summary of the method: (§5)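 Modified NCCLS broth microdilution. Mid-log bacteria at (0.5−1) × 10^5 CFU/mL in MHB were mixed 1:1 with peptide serially diluted in 0.2% BSA and incubated 24 h at 37 °C. Absorbance was read at 492 nm; MIC is the lowest concentration inhibiting 95% of growth. At least 3 repeats.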

[17] = system: Escherichia coli; assay: Antibacterial activity against Escherichia coli ATCC 25922 after 18 hrs in presence of 12.5% human heat-inactivated serum by broth dilution method; format: functional
[18] = system: Salmonella typhimurium; assay: Antibacterial activity against Salmonella typhimurium ATCC 14028 after 24 hrs; format: functional; summary of the method: as §2
[19] = system: Staphylococcus aureus; assay: Antibacterial activity against Staphylococcus aureus ATCC 29213 after 24 hrs; format: functional; summary of the method: as §5
[20] = system: Escherichia coli; assay: Antibacterial activity against Escherichia coli ATCC 25922 after 18 hrs in presence of NH4Cl by broth dilution method; format: functional
[21] = system: Escherichia coli; assay: Antibacterial activity against Escherichia coli ATCC 25922 after 18 hrs in presence of ZnCl2 by broth dilution method; format: functional
[22] = system: Escherichia coli; assay: Bactericidal activity against Escherichia coli 1005; format: functional; summary of the method: as §3
[23] = system: Staphylococcus aureus; assay: Antibacterial activity against Staphylococcus aureus ATCC 25923 after 24 hrs; format: functional; summary of the method: as §5
[24] = system: Escherichia coli; assay: Antibacterial activity against Escherichia coli ATCC 25922 after 18 hrs in presence of CaCl2 by broth dilution method; format: functional
[25] = system: Staphylococcus aureus; assay: Bactericidal activity against Staphylococcus aureus ATCC 25923; format: functional; summary of the method: as §3
[26] = system: Escherichia coli; assay: Antibacterial activity against Escherichia coli ATCC 25922 after 18 hrs in presence of KCl by broth dilution method; format: functional
[27] = as §1; format: functional, Salmonella enterica subsp. enterica serovar Pullorum; settings: Salmonella enterica, ATCC 7913, 24 h; summary of the method: as §2
[28] = as §4; format: functional, Salmonella enterica subsp. enterica serovar Pullorum; settings: Salmonella enterica, read-out: MBC99.9; summary of the method: as §3
[29] = system: Lipid bilayer; assay: Binding affinity to phosphatidylglycerol/cardiolipin/phosphatidylethanolamine large unilamellar vesicle assessed as induction of calcein leakage at 2 to 32 uM after 15 mins by spectrofluorophotometric method
Summary of the method: (§6)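 Large unilamellar vesicles were made from PG/CL/PE (2:1:7), PC/PE/PI/ergosterol (5:4:1:2) or PC/cholesterol (10:1), loaded with 70 mM calcein in Tris/NaCl/EDTA buffer at pH 7.4, frozen and thawed 20 times, and extruded through 100 nm filters. Free dye was removed by gel filtration, and peptide-induced calcein release was measured.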

[30] = system: Lipid bilayer; assay: Binding affinity to phosphatidylcholine/cholesterol large unilamellar vesicle assessed as induction of calcein leakage at 2 to 32 uM after 15 mins by spectrofluorophotometric method; settings: 0.25 h; summary of the method: as §6
[31] = Salmonella enterica subsp. enterica serovar Typhimurium

GENTAMICIN
8 µM: MBC99.9 [7] | MIC95 [16]
0.5 µM: MIC95 [9] | MIC95 [10]
4 µM: MBC99.9 [5, 31]
2 µM: MIC [2] | MIC [6] | MBC99.9 [8] | MBC99.9 [13] | MIC95 [18, 31] | MIC [20] | MIC [21]
1 µM: MIC95 [1] | MBC99.9 [3] | MIC [4] | MIC [11] | MBC99.9 [12] | MIC95 [14] | MIC [15] | MIC [17] | MIC95 [19] | MBC99.9 [22] | MIC95 [23] | MIC [24] | MBC99.9 [25] | MIC [26]

O=C(O)c1cn(C2CC2)c2cc(N3CCNCC3)c(F)cc2c1=O [CIPROFLOXACIN]
inactive: Activity [29]
8 µM: MIC ([11]; ATCC 25922, 18 h) | MIC95 ([18]; Salmonella enterica, ATCC 14028, 24 h) | MIC95 ([23]; ATCC 25923, 24 h) | MIC ([24]; ATCC 25922, 18 h) | MBC ([25]; read-out: MBC99.9)
2 µM: MIC95 [27] | MIC ([2]; ATCC 25922, 18 h) | MIC ([4]; ATCC 25922, 18 h) | MIC95 ([9]; Escherichia coli, 1005, 24 h) | MIC95 ([10]; ATCC 12228, 24 h) | MIC95 ([14]; ATCC 25922, 24 h) | MIC ([17]; ATCC 25922, 18 h) | MIC ([20]; ATCC 25922, 18 h) | MIC ([21]; ATCC 25922, 18 h) | MIC ([26]; ATCC 25922, 18 h)
1 µM: MBC ([7]; read-out: MBC99.9) | MIC95 ([16]; ATCC 4330, 24 h)
16 µM: MBC ([5]; Salmonella enterica, read-out: MBC99.9)
Not Active: Activity [30]
4 µM: MBC ([3]; read-out: MBC99.9) | MIC ([6]; ATCC 25922, 18 h) | MBC [28] | MBC ([12]; read-out: MBC99.9) | MBC ([13]; read-out: MBC99.9) | MIC ([15]; ATCC 25922, 18 h) | MIC95 ([19]; ATCC 29213, 24 h) | MBC ([22]; read-out: MBC99.9)

— ChEMBL document CHEMBL4177755, “Combating Drug-Resistant Fungi with Novel Imperfectly Amphipathic Palindromic Peptides” (J Med Chem, 2018)
